# In ChEMBL document CHEMBL1122222, “Synthesis and biological activities of the Z isomers of carbapenem antibiotics” (J Med Chem, 1983):
# How the values were obtained:
# Mus musculus [1] = experiment: In vivo protective effect in mice infected with Proteus vulgaris GN4815 at (dose mg/kg) administered sc; type: functional
# Serratia marcescens = experiment: Inhibition of growth of Serratia marcescens IFO 12648; type: functional; conditions: Serratia marcescens, IFO 12648; read-out: MIC
# Procedure, shortened: (§1)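 Agar dilution MIC on Trypticase soy agar; inoculum one loopful of bacterial suspension at 10⁸ cfu/mL.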
# Beta-lactamase [2] = biological target: Beta-lactamase (Serratia marcescens, UniProt P18539); experiment: Beta-lactamase inhibitory activity against cephalosporinase of Serratia marcescens. TN81; conditions: read-out: I50 (converted)
# Sequence of Beta-lactamase (Serratia marcescens, UniProt P18539) (P18539 whole entry): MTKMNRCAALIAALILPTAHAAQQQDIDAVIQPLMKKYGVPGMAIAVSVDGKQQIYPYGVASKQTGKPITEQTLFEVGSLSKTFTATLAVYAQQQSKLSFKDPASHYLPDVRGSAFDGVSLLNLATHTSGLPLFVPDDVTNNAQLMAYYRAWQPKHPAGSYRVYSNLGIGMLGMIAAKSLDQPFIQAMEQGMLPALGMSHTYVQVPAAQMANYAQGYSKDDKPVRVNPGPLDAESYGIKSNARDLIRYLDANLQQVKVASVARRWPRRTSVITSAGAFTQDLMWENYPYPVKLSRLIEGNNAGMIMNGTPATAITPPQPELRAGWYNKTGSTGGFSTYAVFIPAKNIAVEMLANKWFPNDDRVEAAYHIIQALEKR
# Enterobacter cloacae = experiment: Inhibition of growth of Enterobacter cloacae IFO 12937; type: functional; conditions: Enterobacter cloacae, IFO 12937; read-out: MIC; procedure, shortened: as §1
# Proteus mirabilis = experiment: Inhibition of growth of Proteus mirabilis IFO 3849; type: functional; conditions: Proteus mirabilis, IFO 3849; read-out: MIC; procedure, shortened: as §1
# Escherichia coli [3] = experiment: MIC against Escherichia coli O-111; type: functional; conditions: Escherichia coli; read-out: MIC; procedure, shortened: as §1
# Beta-lactamase [4] = biological target: Beta-lactamase (Proteus vulgaris, UniProt P52664); experiment: Beta-lactamase inhibitory activity against cephalosporinase of Proteus vulgaris GN4413; conditions: read-out: I50 (converted)
# Sequence of Beta-lactamase (Proteus vulgaris, UniProt P52664) (P52664 whole entry, looked up): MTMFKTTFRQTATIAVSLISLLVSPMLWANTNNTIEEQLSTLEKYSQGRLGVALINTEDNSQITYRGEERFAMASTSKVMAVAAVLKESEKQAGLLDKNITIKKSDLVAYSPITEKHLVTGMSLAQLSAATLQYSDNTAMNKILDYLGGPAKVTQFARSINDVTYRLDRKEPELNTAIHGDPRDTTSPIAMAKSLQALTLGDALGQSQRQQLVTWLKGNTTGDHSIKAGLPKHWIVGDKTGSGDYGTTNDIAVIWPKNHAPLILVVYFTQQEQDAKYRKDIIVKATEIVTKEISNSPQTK
# Pseudomonas aeruginosa = experiment: Inhibition of growth of Pseudomonas aeruginosa IFO 3455; type: functional; conditions: Pseudomonas aeruginosa, IFO 3455; read-out: MIC; procedure, shortened: as §1
# [5] = biological target: Beta-lactamase (Staphylococcus aureus) (UniProt P00807)
# Sequence of Beta-lactamase (Staphylococcus aureus) (P00807 whole entry): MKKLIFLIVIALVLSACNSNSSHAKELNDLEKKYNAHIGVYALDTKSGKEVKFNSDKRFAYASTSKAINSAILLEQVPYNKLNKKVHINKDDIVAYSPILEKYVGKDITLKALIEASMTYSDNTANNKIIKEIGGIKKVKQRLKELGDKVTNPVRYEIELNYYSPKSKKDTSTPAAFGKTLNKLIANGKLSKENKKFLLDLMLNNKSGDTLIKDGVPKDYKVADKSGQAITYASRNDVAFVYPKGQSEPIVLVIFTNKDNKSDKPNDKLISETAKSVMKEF
# [6] = biological target: T1, Beta-lactamase (Proteus mirabilis) (UniProt P30897); conditions: Proteus vulgaris
# T1 sequence (whole entry): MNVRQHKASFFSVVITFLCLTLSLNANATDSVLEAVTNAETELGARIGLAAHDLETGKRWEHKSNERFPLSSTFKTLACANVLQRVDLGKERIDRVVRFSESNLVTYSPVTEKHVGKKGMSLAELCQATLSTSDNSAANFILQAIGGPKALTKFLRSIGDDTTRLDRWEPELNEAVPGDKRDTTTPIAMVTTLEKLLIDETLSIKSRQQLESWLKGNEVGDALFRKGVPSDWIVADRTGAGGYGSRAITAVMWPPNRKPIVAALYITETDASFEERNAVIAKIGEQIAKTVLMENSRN
# Morganella morganii = experiment: Inhibition of growth of Proteus morganii IFO 3168; type: functional; conditions: Morganella morganii, IFO 3168; read-out: MIC; procedure, shortened: as §1
# Proteus vulgaris = experiment: Inhibition of growth of Proteus vulgaris IFO 3988; type: functional; conditions: Proteus vulgaris, IFO 3988; read-out: MIC; procedure, shortened: as §1
# Mus musculus [7] = experiment: In vivo synergistic protective effect with cefotiam in mice infected with Proteus vulgaris GN4815 at 100 mg/kg dose given sc; type: functional; conditions: route subcutaneous
# [8] = biological target: Beta-lactamase (Serratia marcescens) (UniProt P18539)
# Sequence of Beta-lactamase (Serratia marcescens) (P18539 whole entry): as the sequence (P18539 whole entry) above
# [9] = In vitro potentiation activity was tested after adding a concentration of […] into the agar plate of ampicillin or cefotiam; show synergistic effect; type: functional
# Mus musculus [10] = experiment: Effective does against ip infected Escherichia coli O-111 […] when administered sc; type: functional; conditions: Mus musculus; read-out: ED50
# Procedure, shortened: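 Slc:ICR mice; ED50 calculated by the Reed–Muench method from survival recorded 5 days after infection.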
# Mus musculus [11] = organism: Mus musculus; experiment: Half life in mouse kidney homogenates; type: ADME
# Procedure, shortened: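 Carbapenem at 50 µg/mL incubated in 10% mouse kidney homogenate at 30 °C; residual antibiotic measured at intervals by its β-lactamase-inhibiting activity.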
# Escherichia coli [12] = experiment: Inhibition of growth of Escherichia coli T-7; type: functional; conditions: Escherichia coli; read-out: MIC; procedure, shortened: as §1
# Klebsiella pneumoniae [13] = experiment: Beta-lactamase inhibitory activity against penicillinase of Klebsiella pneumoniae. TN1698
# Beta-lactamase [14] = biological target: Beta-lactamase (Staphylococcus aureus, UniProt P00807); experiment: Beta-lactamase inhibitory activity against penicillinase of Staphylococcus aureus 1840; conditions: read-out: I50 (converted)
# Sequence of Beta-lactamase (Staphylococcus aureus, UniProt P00807) (P00807 whole entry): as the sequence (P00807 whole entry) above
# Mus musculus [15] = experiment: In vivo synergistic protective effect with cefotiam in mice infected with Proteus vulgaris GN4815 at 10 mg/kg dose given sc; type: functional; conditions: route subcutaneous
# Staphylococcus aureus = experiment: Inhibition of growth of Staphylococcus aureus 308 A-1; type: functional; conditions: Staphylococcus aureus; read-out: MIC; procedure, shortened: as §1
# Mus musculus [16] = experiment: In vivo synergistic protective effect with cefotiam in mice infected with Proteus vulgaris GN4815 at 1 mg/kg dose given sc; type: functional; conditions: route subcutaneous
# Citrobacter freundii = experiment: Inhibition of growth of Citrobacter freundii IFO 12681; type: functional; conditions: Citrobacter freundii, IFO 12681; read-out: MIC; procedure, shortened: as §1
# [17] = tested on: Acinetobacter calcoaceticus; experiment: Inhibition of growth of Acinetobacter calcoaceticus. IFO 13006; type: functional, acinetobacter calcoacet; conditions: Acinetobacter calcoaceticus, IFO 13006; read-out: MIC; procedure, shortened: as §1
# Klebsiella pneumoniae [18] = experiment: Inhibition of growth of Klebsiella pneumoniae DT; type: functional; conditions: Klebsiella pneumoniae; read-out: MIC; procedure, shortened: as §1
# [19] = In vitro potentiation activity was tested after adding a concentration of […] into the agar plate of ampicillin; show synergistic effect; type: functional
# [20] = biological target: T1, Beta-lactamase (Proteus mirabilis); conditions: Proteus vulgaris; remark: listed apart in the source
# [21] = biological target: Beta-lactamase (Serratia marcescens) (UniProt P18539); remark: listed apart in the source
# [22] = biological target: Beta-lactamase (Staphylococcus aureus) (UniProt P00807); remark: listed apart in the source
compound,measurement,setting,value
CN(C)CCn1nnnc1SCC1=C(C(=O)O)N2C(=O)[C@@H](NC(=O)Cc3csc(N)n3)[C@H]2SC1 [CEFOTIAM],ED50,Mus musculus [1],35.5 mg/kg
CC(=O)N/C=C/[S+]([O-])C1=C(C(=O)[O-])N2C(=O)[C@@H](C(C)(C)OS(=O)(=O)[O-])[C@H]2C1.[Na+].[Na+] (stereo partly drawn),MIC,Serratia marcescens,12.5 µg/mL
same,IC50,Beta-lactamase [2],118 nM
same,MIC,Enterobacter cloacae,25 µg/mL
same,MIC,Proteus mirabilis,50 µg/mL
same,MIC,Escherichia coli [3],6.25 µg/mL
same,IC50,Beta-lactamase [4],0.793 nM
same,MIC,Pseudomonas aeruginosa,> 100 µg/mL
same,MIC,[5],12.5 µg/mL
same,MIC,[6],1.56 µg/mL
same,MIC,Morganella morganii,50 µg/mL
same,MIC,Proteus vulgaris,50 µg/mL
same,ED50 at 100 mg/kg,Mus musculus [7],3.86 mg/kg
same,MIC,[8],6.25 µg/mL
same,Activity,[9],synergistic effect
same,ED50,Mus musculus [10],> 100 mg/kg
same,T1/2,Mus musculus [11],22 min
same,MIC,Escherichia coli [12],12.5 µg/mL
same,MIC,Klebsiella pneumoniae [13],6.25 µg/mL
same,IC50,Beta-lactamase [14],450 nM
same,ED50 at 10 mg/kg,Mus musculus [15],8.87 mg/kg
same,MIC,Staphylococcus aureus,12.5 µg/mL
same,ED50 at 1 mg/kg,Mus musculus [16],12.5 mg/kg
same,MIC,Citrobacter freundii,12.5 µg/mL
same,MIC,[17],25 µg/mL
same,MIC,Klebsiella pneumoniae [18],12.5 µg/mL
CC(=O)N/C=C/[S+]([O-])C1=C(C(=O)O)N2C(=O)[C@@H](C(C)(C)O)[C@H]2C1 (stereo in doubt; 20),Activity,[19],synergistic effect
CC(=O)N/C=C\[S+]([O-])C1=C(C(=O)O)N2C(=O)[C@@H](C(C)OS(=O)(=O)O)[C@H]2C1 (stereo partly drawn),IC50,Beta-lactamase [2],0.752 nM
same,MIC,[20],50 µg/mL
same,MIC,[21],25 µg/mL
same,IC50,Beta-lactamase [4],0.354 nM
same,MIC,[22],50 µg/mL
same,IC50,Beta-lactamase [14],7.52 nM
